STAT1 activator = STAT1 signaling activators, primary screen, cell-based, HTS, luciferase reporter | activation (% of control), % at 5.5 µM | 2.6% of 200,000 active | NIH 3T3 STAT1-luciferase reporter, IFN-gamma, luminescence; 100% = IFN-gamma alone, no compound;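 active = activation above the screen-wide mean activation plus 3 SD, cut at about 130% in these data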
p97 ATPase inh = inhibitors of human p97 ATPase, primary screen, biochemical; inhibition, % at 8 µM; AID 1481, 2009; recombinant p97 ATPase, Kinase-Glo ATP luminescence, 3 h; 0.42% of 220,000 active; Transitional endoplasmic reticulum ATPase (Homo sapiens), P55072; in the data active = inhibition above about 15%
NF-kB neuron act = activators of NF-kB expression in neurons, primary screen, cell-based, HTS; human neuronal cells, NF-kB reporter expression; hits give high values; fold change at 12.5 µM; 1.6% of 190,000 active; in the data active = fold change above about 3.3
Wee1 stabilizer = Wee1 degradation inhibitors, primary screen, cell-based, HeLa, Wee1K328M-luciferase, luminescence. Wee1-like protein kinase (Homo sapiens), P30291. HeLa Luc-Wee1K328M stability; 100% = proteasome inhibitor MG132 effect. reporter increase, % at 5 µM. 1.2% of 220,000 active. AID 1321, 2008;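 active = activation above the mean of all tested compounds plus 3 SD, set per screening run, cut at about 8.8% in these data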;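 note: cells exposed to compound for 20 h before luminescence read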
APP 5'UTR act = activators of APP 5'UTR luciferase reporter, primary screen, SH-SY5Y cells; activation, % at 2 µM; SH-SY5Y APP 5'UTR luciferase reporter, luminescence; zero percent = DMSO vehicle wells; 1% of 190,000 active;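 active = activation above a set limit, based on mean plus 3 SD of controls, cut at about 140% in these data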
MDM2 E3 inh = MDM2-luciferase reporter signal enhancers, primary screen, MDM2 E3 ligase inhibitor project, cell-based, luminescence, 1536-well | E3 ubiquitin-protein ligase Mdm2 (Homo sapiens), Q00987 | cell-based MDM2 ubiquitination luciferase reporter, 2 h; 0 = plate control, 100 = twice control, blank-subtracted | signal enhancement, % at 5 µM | 0.11% of 210,000 active;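 active = signal enhancement of 30% or more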;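 note: luminescence tracks abundance of the self-degrading MDM2-luciferase fusion protein; higher signal means inhibition of MDM2 E3 ligase activity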
Target sequence (Q00987 whole entry, looked up, the tested form may be a part): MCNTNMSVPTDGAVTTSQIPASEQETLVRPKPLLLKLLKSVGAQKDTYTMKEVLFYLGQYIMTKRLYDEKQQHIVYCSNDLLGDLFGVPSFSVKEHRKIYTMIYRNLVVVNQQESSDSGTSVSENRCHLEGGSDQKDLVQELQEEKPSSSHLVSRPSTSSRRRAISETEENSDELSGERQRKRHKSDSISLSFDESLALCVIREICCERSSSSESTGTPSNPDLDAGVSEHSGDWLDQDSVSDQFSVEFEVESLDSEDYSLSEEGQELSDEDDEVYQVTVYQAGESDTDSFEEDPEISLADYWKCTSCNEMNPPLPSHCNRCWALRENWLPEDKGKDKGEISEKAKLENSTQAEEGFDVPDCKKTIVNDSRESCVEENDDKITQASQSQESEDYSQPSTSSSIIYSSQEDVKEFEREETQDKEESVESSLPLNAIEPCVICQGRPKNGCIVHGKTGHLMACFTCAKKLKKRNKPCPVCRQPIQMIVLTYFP
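test system = mammalian cells stably expressing self-ubiquitinating, self-degrading MDM2 E3–luciferase fusion | quantity = 2000 cells/well | incubation = cell settling 4 h, compound treatment 2 h, both 37 °C | signal = luminescence with SteadyLite reagent, 15 min at room temperature | evaluation = % enhancement relative to plate controls after blank subtraction | benchmarks = plate controls and plate blanks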
p97 inh conf = p97 ATPase inhibitors, retest, confirmation, biochemical. inhibition, % at 8 µM. 44% of 760 active. shares compounds with p97 ATPase inh. recombinant p97 ATPase, Kinase-Glo ATP luminescence;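 active = percent inhibition of p97 ATPase above a set limit, the primary screen's mean plus 3 SD, cut at about 15% in these data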
Large screens that a line does not name were inactive (follow-up assays come after a bar, where shown). An excerpt weighted towards active compounds, which were near 4.6% of everything screened.

Cc1cc(-c2cc(C(=O)O)c3ccccc3n2)c(C)s1	none
CCOC(=O)C1(CCOC)CCN(Cc2ccc(C3CCCCO3)s2)CC1 (centres undefined)	none (no result: NF-kB neuron act)
COc1ccccc1-c1nc(SCC(=O)NCC2CCCO2)c2c(=O)n(C)c(=O)n(C)c2n1 (centres undefined)	none
CC(=O)N(/N=C1\Sc2ccccc2C1=O)c1ccccc1C	p97 ATPase inh 18, NF-kB neuron act 5 | p97 inh conf 25
COc1ccc(/C=N/Nc2nnc(-c3ccccc3)c(=O)[nH]2)cc1	p97 ATPase inh 17 | p97 inh conf 38
O=C(CC(c1ccco1)S(=O)(=O)c1ccccc1)c1ccccc1 (centres undefined)	none
CN(C)S(=O)(=O)c1cccc(NC(=S)Nc2cccc3cnccc23)c1	p97 ATPase inh 27.9 (no result: STAT1 activator, NF-kB neuron act, APP 5'UTR act) | p97 inh conf inactive
O=Cc1ccc(OCc2cccc(C(F)(F)F)c2)cc1O	p97 ATPase inh 15.3 | p97 inh conf 18.6
O=C(Nc1ccc2nc(-c3ccco3)c(-c3ccco3)nc2c1)NC1CC1	p97 ATPase inh 30.6 | p97 inh conf 24.5
CNC(=O)c1cccc(N2CCCC2=O)c1	none
O=C(c1c[nH]c2ccccc12)N1CCN(c2ccccc2)CC1	none
O=C1Oc2ccccc2C(=O)/C1=C\N1CCN(c2ccccc2)CC1	none
Cc1csc2c(=O)sc(NC(=O)c3cccs3)nc12	p97 ATPase inh 34 (no result: STAT1 activator, NF-kB neuron act, APP 5'UTR act) | p97 inh conf 28
S=C(Nc1ccc(Cl)cc1)Nc1cccc2cnccc12	p97 ATPase inh 18.2 | p97 inh conf inactive
Cn1cccc1CC(=O)NNC(=O)Nc1cccc(Cl)c1	none (no result: MDM2 E3 inh)
Cn1c(SCC(=O)N2CCCc3ccccc32)nnc1-c1c[nH]c2ccccc12	p97 ATPase inh 16 | p97 inh conf inactive
Cc1ccc(NC(=O)C(=O)Nc2ccc(C)cn2)nc1	none
O=C(Nc1c2c(nn1-c1ccc(F)cc1)CS(=O)(=O)C2)c1ccc(S(=O)(=O)N2CCOCC2)cc1	none
CCCCOc1ccccc1NC(=O)c1scc2c1OCCO2	p97 ATPase inh 16 | p97 inh conf 20
Cc1cc2nc3c(nc2cc1C)C(O)=C3O	none (no result: STAT1 activator, NF-kB neuron act, APP 5'UTR act)
Cc1cc(OCCCCN2C(=O)NC(C)(C)C2=O)ccc1[N+](=O)[O-]	none
CC(C)C(=O)OC/C(O)=C(\C#N)c1nc2ccccc2[nH]1	none
O=C1/C(=C/C=C/c2ccco2)SC(=S)N1c1ccc(O)cc1	p97 ATPase inh 58 (no result: STAT1 activator, NF-kB neuron act, APP 5'UTR act) | p97 inh conf 31
CCOc1ccc(C(=O)NC(=S)NC2CCCC2)cc1[N+](=O)[O-]	none
O=C1NNC(c2ccccc2)=N/C1=C\c1ccccc1Cl	p97 ATPase inh 17 (no result: STAT1 activator, NF-kB neuron act, APP 5'UTR act) | p97 inh conf 18
Cc1ccc(NC(=O)c2ccc(CNc3c(N4CCC(C)CC4)c(=O)c3=O)cc2)cc1	none (no result: STAT1 activator, NF-kB neuron act, APP 5'UTR act)
Nc1c(-c2ccccc2)c(CSc2nc3ccccc3[nH]2)nn1-c1cccc(C(=O)O)c1	p97 ATPase inh 16 | p97 inh conf inactive
Cc1ccc(NC(=O)CN2C(=O)N/C(=C/c3cccn3-c3ccc(C(=O)O)cc3)C2=O)cc1	p97 ATPase inh 17 (no result: MDM2 E3 inh) | p97 inh conf 32
Cc1nc2ccccc2n1CC(=O)OCC(=O)NC1CC1	none
COc1ccc(CCn2c(N)c(C(=O)NCc3ccco3)c3nc4ccccc4nc32)cc1	p97 ATPase inh 15.5 | p97 inh conf inactive
O=[N+]([O-])c1cccc(CSc2nc3ccccc3[nH]2)c1	none
N#C/C(=C/c1ccc(-c2ccc(C(=O)O)c(Cl)c2)o1)C(=O)NCC1CCCO1 (centres undefined)	p97 ATPase inh 27.1 | p97 inh conf 37.1
Cn1cccc1CC(=O)NNC(=O)Nc1ccc(Cl)cc1	p97 ATPase inh 19 | p97 inh conf inactive
Cn1nc(-c2ccc(Cl)cc2)nc2c(=O)n(C)c(=O)nc1-2	p97 ATPase inh 38 | p97 inh conf 41
C=CCn1c(SC(C)C(N)=O)nc2sc(CC)cc2c1=O (centres undefined)	none
CC1=NN(c2ccc(C)cc2C)C(=O)C1C(c1ccccc1O)C1C(=O)N(c2ccc(C)cc2C)N=C1C (centres undefined)	p97 ATPase inh 28 | p97 inh conf inactive
Oc1ccc(-c2nc3ccccc3s2)c(O)c1	p97 ATPase inh 17 (no result: STAT1 activator, NF-kB neuron act, APP 5'UTR act) | p97 inh conf inactive
N#C/C(=C(/O)CCl)c1nc2ccccc2[nH]1	p97 ATPase inh 38 | p97 inh conf 30
CSc1ncc(CN2CCc3c([nH]c4ccccc34)C2c2cccc(O)c2)cn1 (centres undefined)	none
CC(C)c1ccc2c(c1)CCC1C(C)(CN)CCCC21C (centres undefined)	p97 ATPase inh 21.6 (no result: STAT1 activator, NF-kB neuron act, APP 5'UTR act, MDM2 E3 inh) | p97 inh conf inactive
N#CCOc1ccc2oc(-c3ccco3)cc(=O)c2c1	none
O=C(NCc1ccco1)C(=O)NCC1OCCN1C(=O)c1ccc(Cl)cc1 (centres undefined)	none (no result: STAT1 activator, NF-kB neuron act, APP 5'UTR act)
CC(C)C(C(=O)O)N1C(=O)/C(=C/C=C/c2ccco2)SC1=S (centres undefined)	p97 ATPase inh 19 | p97 inh conf inactive
O=C(Nc1cccc2ccccc12)c1cc2c(cc1Br)OCO2	none (no result: STAT1 activator, NF-kB neuron act, APP 5'UTR act)
CN(CCO)c1nc(N)c2c(N)nc3c(c2c1C#N)CC(=O)N3C1CCCC1	none
Cc1oc2c(c1C(=O)c1ccccc1)C(=O)C(=O)c1ccccc1-2	p97 ATPase inh 31 | p97 inh conf 29
O=C(O)c1ccc2nc(-c3ccco3)c(-c3ccco3)nc2c1	p97 ATPase inh 25.9 | p97 inh conf inactive
O=C(CCC(=O)c1cccs1)Nc1ccc(F)c(F)c1F	none
COc1ccc(OC(=O)CN2C(=O)C3C4CCC(C4)C3C2=O)cc1 (centres undefined)	none
O=C(N/N=C/c1c[nH]c2ccccc12)c1cc(-c2ccc(-c3ccccc3)cc2)n[nH]1	p97 ATPase inh 17 | p97 inh conf inactive
O=C(O)c1ccc(NCCc2ccc(Cl)cc2)c([N+](=O)[O-])c1	none
CCN(CC)c1cccc(OC2=NS(=O)(=O)c3ccccc32)c1	p97 ATPase inh 19 | p97 inh conf inactive
Cc1ccc(C(=O)NC(C#N)=C(Cl)Cl)cc1	p97 ATPase inh 22 | p97 inh conf 21
